The values that follow come from ChEMBL document CHEMBL1125797, “Synthesis, characterization and myocardial uptake of cationic bis(arene)technetium(I) complexes” (J Med Chem, 1991).

Data set [1] is filed under the species Rattus norvegicus. Nature of the data set: The compound was tested for the plasma binding in rat. It counts as ADME, organism-based.
Data set [2] can be described thus: The compound was tested for the plasma binding in human. It is filed as ADME, cell-free. The procedure, abridged:
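Fresh heparinized human plasma (1.0 mL, obtained daily) was spiked with 0.02 mL test solution and incubated about 15 min. Duplicate samples went through saline-equilibrated Sephadex G-25 desalting columns by centrifugation. Eluate and gel were γ-counted for 1 min or to 1% σ error. % bound = net cpm eluate / net cpm (eluate + gel) × 100.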

The subject of data set [3] is Rattus norvegicus. Nature of the data set: Biodistribution of compound in rat blood after 5 min of administration. Conditions: in vivo. It counts as ADME, organism-based. The procedure, abridged: (§1)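 Female Sprague-Dawley rats (150–200 g) received the 99mTc complex in normal saline (~12.5 μCi/mL) via a lateral tail vein at ~25 μCi/kg. They were killed by cervical dislocation 5 min after injection. Tissues were washed with saline, blotted, weighed and γ-counted, and the read-out was percent injected dose per g tissue.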

Data set [4] has as its system Rattus norvegicus. Nature of the data set: Biodistribution of compound in rat heart after 5 min of administration. It counts as ADME, organism-based. Conditions: in vivo. The procedure, abridged: as §1
For data set [5], the system named is Rattus norvegicus. Nature of the data set: Biodistribution of compound in rat kidney after 5 min of administration. It is filed as ADME, organism-based. Conditions: in vivo. The procedure, abridged:
as §1

Data set [6] relates to Rattus norvegicus. The data set can be described thus: Biodistribution of compound in rat liver after 5 min of administration. It is filed as ADME, organism-based. Conditions: in vivo. The procedure, abridged: as §1
In data set [7] the test system is Rattus norvegicus. The data set can be described thus: Biodistribution of compound in rat lung after 5 min of administration. It is filed as ADME, organism-based. Conditions: in vivo. The procedure, abridged: (§2)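 Rats received the 99mTc complex in normal saline (~12.5 μCi/mL) by lateral tail vein injection at ~25 μCi/kg and were killed by cervical dislocation at the stated time. Tissues were washed with saline, blotted, weighed and γ-counted to give percent injected dose/g. Time-course values are averages of male and female rats.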

For data set [8], the system named is Rattus norvegicus. The data set can be described thus: (§3) Biodistribution of compound in rat muscle after 5 min of administration. It is filed as ADME, organism-based, Muscle tissue. Conditions: in vivo. The procedure, abridged:
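Female Sprague-Dawley rats (150–200 g) received the complex in normal saline (~12.5 μCi/mL) through a lateral tail vein at ~25 μCi/kg. Rats were killed by cervical dislocation 5 min after injection. Tissues were washed with saline, blotted, weighed and γ-counted to give percent injected dose/g tissue.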

Data set [9] in a line: as §3. It counts as ADME, organism-based, Muscle tissue. Conditions: in vivo. The procedure, abridged:
as §2

Bis(1,2,3-trimethylbenzene)technetium: the Plasma binding in the data set filed under Rattus norvegicus [1] is 6.6%; in data set [2], 24%. Moreover, the Dose/g was 0.13% in the data set with Rattus norvegicus [3]; 1% with Rattus norvegicus [4]; 9% in the data set on Rattus norvegicus [5]; 1% in the data set with Rattus norvegicus [6]; 0.66% with Rattus norvegicus [7]; 0.27% in the data set with Rattus norvegicus [8].
Take Bis(m-xylene)technetium: the Dose/g was found to be 0.1% in the data set on Rattus norvegicus [3]; 0.47% in the data set with Rattus norvegicus [4]; 8% in the data set with Rattus norvegicus [5]; 2% in the data set with Rattus norvegicus [6]; 0.59% with Rattus norvegicus [7]; 0.17% in data set [9].
With BIS(TOLUENE)TECHNETIUM, the Dose/g is 0.2% in the data set with Rattus norvegicus [3]; 0.22% with Rattus norvegicus [4]; 3.4% in the data set on Rattus norvegicus [5]; 2.6% in the data set on Rattus norvegicus [6]; 0.51% in the data set on Rattus norvegicus [7]; 0.069% in the data set with Rattus norvegicus [8].
